The text below walks through data of ChEMBL document CHEMBL4011642, “Potent, Selective, and Cell Active Protein Arginine Methyltransferase 5 (PRMT5) Inhibitor Developed by Structure-Based Virtual Screening and Hit Optimization” (J Med Chem, 2017).

The source made the active and inactive calls. The calls are words filed in the database; no cut-off is given here.

The target of series [1] is T1, PRMT5/MEP50 complex (Homo sapiens, UniProt O14744). Nature of the series: Inhibition of recombinant human N-terminal FLAG-tagged PRMT5 (2 to end residues) /human N-terminal His-tagged MEP50 (2 to end residues) expressed in HEK293F cells using histone H4 as substrate preincubated for 15 mins followed by substrate/S-adenosyl methionine addition measured after 60 mins by alpha LISA assay. Set-up: species or system HEK293. Background: Bead proximity is the source of the signal in Alpha formats.

For series [2], the target named is T1, PRMT5/MEP50 complex. Nature of the series: Inhibition of recombinant human N-terminal FLAG-tagged PRMT5 (2 to end residues)/human N-terminal His-tagged MEP50 (2 to end residues) expressed in HEK293F cells using histone H4 as substrate in presence of [3H]-SAM after 60 mins by chemiluminescent assay. Conditions: in the assay text read “radioactive methylation assay” for “chemiluminescent assay”. Type of series: cell-based, HEK293. In a few lines:
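PRMT5/MEP50 complex in modified Tris buffer with 3-fold diluted compound (1% DMSO final) preincubated 15 min at RT. Substrate added and reaction started with [3H]-SAM; 60 min at RT, stopped with cold SAM. Transferred to Flashplate, washed, counted on MicroBeta.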

In series [3] the target is T2, PRMT5/MEP50 complex (Homo sapiens) (UniProt O14744+Q9BQA1). Nature of the series: Competitive inhibition of recombinant human N-terminal FLAG-tagged PRMT5 (2 to end residues) /human N-terminal His-tagged MEP50 (2 to end residues) expressed in HEK293F cells using peptide substrate preincubated for 15 mins followed by substrate/[3H]-SAM addition measured after 60 mins under varying concentration of peptide. In kind it is cell-based. In a few lines:
(§1)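 Mechanism study in modified Tris buffer. PRMT5/MEP50 preincubated 15 min at RT with serially diluted compound (1% DMSO final), then peptide added and reaction started with [3H]-SAM. For the SAM study, [3H]-SAM was set at 7 concentrations with fixed peptide. For the peptide study, peptide was set at 7 concentrations with fixed SAM. Run 60 min at RT, stopped with cold SAM, Flashplate capture, MicroBeta counting.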

The target in series [4] is T2, PRMT5/MEP50 complex (Homo sapiens). Nature of the series: Uncompetitive inhibition of recombinant human N-terminal FLAG-tagged PRMT5 (2 to end residues) /human N-terminal His-tagged MEP50 (2 to end residues) expressed in HEK293F cells using peptide substrate preincubated for 15 mins followed by substrate/[3H]-SAM addition measured after 60 mins under varying concentration of SAM. Type of series: cell-based. In a few lines:
as §1

Series [5] can be described thus: Cytotoxicity against human RCTEC assessed as cell growth inhibition after 8 days by Cell Titer-Glo assay. Conditions: 192 h. Type of series: cell-based. In a few lines: (§2)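 Normal cells (HUVEC from ATCC; RCTEC) grown in RPMI1640 with 10% FBS and 1% penicillin/streptomycin, 5% CO2, 37 °C. Seeded at 0.5–1 × 10^5 cells/well; compound (0–100 μM) added after 6 h. Cells counted and replated with fresh medium and compound every 4 days over 8 days. Viability by CellTiter-Glo luminescence; concentration–response curves fitted at each time point.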

The subject of series [6] is KOPN-8. Nature of the series: Cytotoxicity against human KOPN8 cells assessed as cell growth inhibition after 12 days by Cell Titer-Glo assay. Particulars: KOPN-8, 288 h. A general note: ATP-based viability assays read luminescence as a measure of living cells.
The test system of series [7] is MV4-11. Nature of the series: Cytotoxicity against human MV411 cells assessed as cell growth inhibition after 8 days by Cell Titer-Glo assay. Type of series: functional, cell-based. Particulars: MV4-11, 192 h. In a few lines:
(§3)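 Cancer lines grown in RPMI1640 with 10% FBS and 1% penicillin/streptomycin, 5% CO2, 37 °C. Seeded at 0.5–1 × 10^5 cells/well; compound (0–100 μM) added after 6 h. Counted and replated at equal numbers with fresh medium and compound every 4 days, up to 12 days. Viable cells by CellTiter-Glo luminescence; concentration–response curves fitted at each time point.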

Series [8] deals with Protein arginine N-methyltransferase 5 (Homo sapiens) (UniProt O14744). Nature of the series: Inhibition of PRMT5 in human MV411 cells assessed as downregulation of SmD3 after 6 days by Western blot analysis. In kind it is cell-based. In a few lines: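 MV4-11 cells treated with compound over a 0–20 μM titration for 6 days. Whole-cell lysates run on 4–12% SDS-PAGE, transferred to nitrocellulose, blocked in 5% milk. Probed overnight at 4 °C with anti-symmetric dimethylarginine (SDMA) and GAPDH antibodies, then HRP secondary. SmD3-colocalizing band assessed.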
For orientation: In western blotting, separated proteins are transferred to a membrane and probed.

Series [9] concerns JeKo-1. Nature of the series: Cytotoxicity against human JeKo1 cells assessed as cell growth inhibition after 12 days by Cell Titer-Glo assay. In kind it is functional, cell-based. Particulars: JeKo-1, 288 h. Summed up:
as §3

For series [10], the target named is T2, PRMT5/MEP50 complex (Homo sapiens). Nature of the series: Competitive inhibition of recombinant human N-terminal FLAG-tagged PRMT5 (2 to end residues) /human N-terminal His-tagged MEP50 (2 to end residues) expressed in HEK293F cells using peptide substrate preincubated for 15 mins followed by substrate/[3H]-SAM addition measured after 60 mins under varying concentration of SAM. In kind it is cell-based. In a few lines: as §1

The subject of series [11] is HUVEC. Nature of the series: Cytotoxicity against human HUVEC assessed as cell growth inhibition after 8 days by Cell Titer-Glo assay. In kind it is cell-based. Conditions: 192 h. In a few lines: as §2
Series [12] concerns MV4-11. Nature of the series: Cytotoxicity against human MV411 cells assessed as cell growth inhibition after 4 days by Cell Titer-Glo assay. Type of series: functional, cell-based. Conditions: MV4-11, 96 h. In a few lines:
as §3

The target of series [13] is T2, PRMT5/MEP50 complex (Homo sapiens). Nature of the series: Non-competitive inhibition of recombinant human N-terminal FLAG-tagged PRMT5 (2 to end residues) /human N-terminal His-tagged MEP50 (2 to end residues) expressed in HEK293F cells using peptide substrate preincubated for 15 mins followed by substrate/[3H]-SAM addition measured after 60 mins under varying concentration of peptide. In kind it is cell-based. In a few lines:
as §1

The subject of series [14] is MV4-11. Nature of the series: Cytotoxicity against human MV411 cells assessed as cell growth inhibition after 12 days by Cell Titer-Glo assay. Particulars: MV4-11, 288 h.
The subject of series [15] is Z-138. Nature of the series: Cytotoxicity against human Z138 cells assessed as cell growth inhibition after 12 days by Cell Titer-Glo assay. Type of series: functional, cell-based. Particulars: Z-138, 288 h. In a few lines:
as §3

T1 sequence (O14744 whole entry): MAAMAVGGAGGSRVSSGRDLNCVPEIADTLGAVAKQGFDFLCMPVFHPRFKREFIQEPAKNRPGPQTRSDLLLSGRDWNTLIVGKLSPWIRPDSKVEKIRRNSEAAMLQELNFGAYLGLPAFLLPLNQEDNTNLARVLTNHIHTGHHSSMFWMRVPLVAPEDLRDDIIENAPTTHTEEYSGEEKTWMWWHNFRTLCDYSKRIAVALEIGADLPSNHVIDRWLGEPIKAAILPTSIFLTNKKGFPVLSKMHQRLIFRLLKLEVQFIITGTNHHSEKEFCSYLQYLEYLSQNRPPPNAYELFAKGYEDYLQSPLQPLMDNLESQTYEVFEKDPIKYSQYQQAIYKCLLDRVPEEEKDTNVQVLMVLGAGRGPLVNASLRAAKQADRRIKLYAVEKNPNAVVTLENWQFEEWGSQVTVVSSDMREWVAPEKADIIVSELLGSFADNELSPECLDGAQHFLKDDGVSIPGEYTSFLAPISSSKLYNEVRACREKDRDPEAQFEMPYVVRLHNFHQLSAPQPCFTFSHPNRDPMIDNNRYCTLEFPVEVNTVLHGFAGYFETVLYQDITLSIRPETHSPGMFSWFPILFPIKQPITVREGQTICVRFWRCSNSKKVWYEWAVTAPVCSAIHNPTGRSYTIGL
T1 sequence (Q9BQA1 whole entry, further chain): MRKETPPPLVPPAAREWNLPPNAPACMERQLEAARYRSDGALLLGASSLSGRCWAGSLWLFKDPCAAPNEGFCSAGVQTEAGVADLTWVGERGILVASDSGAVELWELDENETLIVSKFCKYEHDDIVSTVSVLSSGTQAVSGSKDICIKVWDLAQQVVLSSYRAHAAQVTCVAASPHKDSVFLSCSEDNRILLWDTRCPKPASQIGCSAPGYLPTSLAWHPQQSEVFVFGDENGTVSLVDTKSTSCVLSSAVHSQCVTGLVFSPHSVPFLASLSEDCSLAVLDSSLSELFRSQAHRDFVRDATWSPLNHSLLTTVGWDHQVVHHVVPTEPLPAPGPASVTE
Chain of Protein arginine N-methyltransferase 5 (Homo sapiens) (O14744 whole entry): as the sequence (O14744 whole entry) above

Regarding `COC(=O)c1cccc(NC(=O)CSc2nc3cc(OC)ccc3[nH]2)c1`, the IC50 (in general, the concentration that gives 50% inhibition) in [1] is 52 µM.
Consider `O=C(/C=C/c1ccc(-c2ccccc2[N+](=O)[O-])o1)c1ccccc1`, for which the IC50 stood at 169 µM in series [2] and 23 µM in series [1].
Regarding `COC(=O)c1ccccc1NC(=O)CSc1nc2cc(C)ccc2[nH]1`, the IC50 in series [1] came to 1.4 µM.
The same measure, in the same setting: the same measure for `CNc1ccc2[nH]c(SCC(=O)Nc3ccccc3C(=O)OC)nc2c1`: 1.6 µM.
With `COC(=O)c1ccccc1NC(=O)CSc1nc2ccccc2[nH]1`, the figures for the IC50 in series [2] and in [1] were 24 µM and 8.1 µM, respectively.
On to `CCCOc1ccc2[nH]c(SCC(=O)Nc3ccccc3C(=O)OC)nc2c1`, for which the IC50 in series [1] came out at 0.53 µM.
`O=C(NC[C@H](O)CN1CCc2ccccc2C1)c1cc(NC2COC2)ncn1`: the inhibition entry in [3] and in [4] was “Active” throughout.
In the case of `Cc1ccc(OCc2nnc3sc(-c4cccnc4)nn23)cc1`, the IC50 in [2] was greater than 200 µM; in series [1], 26 µM.
As for `COC(=O)c1ccccc1NC(=O)CSc1nc2c(Cl)cccc2[nH]1`, in [1], the IC50 is greater than 100 µM.
Consider `COC(=O)c1ccccc1NC(=O)CSc1nc2cc(Br)ccc2[nH]1`, for which the IC50 in series [1] was found to be 0.34 µM.
Still for that read-out and setting: as for `COc1ccc2[nH]c(SCC(=O)Nc3ccccc3C(=O)N(C)C)nc2c1`, the figure is greater than 200 µM.
Still for that read-out and setting: as for `COC(=O)c1ccncc1NC(=O)CSc1nc2cc(OC)ccc2[nH]1`, the figure is 2.4 µM; as for `COC(=O)c1ccccc1NC(=O)CSc1nc2cc(N(C)C)ccc2[nH]1`, 0.33 µM; as for `COc1ccc2[nH]c(SCC(=O)Nc3ccccc3OC)nc2c1`, 19 µM.
For `COC(=O)c1ccccc1NC(=O)CSc1nc2ccncc2[nH]1`, the IC50 in series [1] amounted to 87 µM.
Still for that read-out and setting: the same measure for `CCOC(=O)c1ccccc1NC(=O)CSc1nc2cc(OC)ccc2[nH]1`: 1.9 µM; for `COc1ccc2[nH]c(SCC(=O)Nc3ccccc3Cl)nc2c1`: 47 µM.
Still for that read-out and setting: as for `COC(=O)c1ccccc1NC(=O)CSc1nc2c(OC)cccc2[nH]1`, the figure is greater than 100 µM; as for `COc1ccc2[nH]c(SCC(=O)Nc3ccccc3)nc2c1`, 33 µM; as for `CCOc1ccc2[nH]c(SCC(=O)Nc3ccccc3C(=O)OC)nc2c1`, 0.35 µM.
As for `COC(=O)c1ccccc1NC(=O)CSc1nc2cc(Cl)ccc2[nH]1`, in series [1], the IC50 worked out at 0.5 µM.
For `COC(=O)c1ccccc1NC(=O)CSc1nc2cc(F)ccc2[nH]1`, the IC50 in series [1] is 3.3 µM.
Still for that read-out and setting: the same measure for `COc1ccc2[nH]c(SCC(=O)Nc3ccccc3C(=O)O)nc2c1`: greater than 100 µM.
Still for that read-out and setting: the same measure for `COc1ccc2[nH]c(SCC(=O)Nc3ccccc3C)nc2c1`: greater than 200 µM; for `COC(=O)c1ccccc1NC(=O)CSc1nc2cc([N+](=O)[O-])ccc2[nH]1`: 0.83 µM; for `COC(=O)c1ccccc1NC(=O)CSc1nc2cc(O)ccc2[nH]1`: greater than 100 µM.
Same read-out and setting: the same measure for `CNC(=O)c1ccccc1NC(=O)CSc1nc2cc(OC)ccc2[nH]1`: greater than 200 µM; for `COC(=O)c1ccccc1NC(=O)CSc1nc2c(C)cccc2[nH]1`: greater than 100 µM.
`COC(=O)c1ccccc1NC(=O)CSc1nc2cc(OC)ccc2[nH]1`: the Activity result in series [5] and in series [11] was “Non-Toxic” in each case. Besides, the EC50 (commonly the concentration needed to bring the measured effect to its halfway point) in series [6] is 15 to 70 µM; in series [7], 25.7 µM; in series [9], 15 to 70 µM; in series [12], 80.7 µM; in [14], 6.53 µM; in [15], 15 to 70 µM. The inhibition result in [8] is “Dose-dependent effect”. The inhibition result in series [10] and in [13] was “Active” in each case.
Turning to `COc1ccc2[nH]c(SCC(=O)Nc3ccccc3C(C)=O)nc2c1`, the IC50 in series [1] was determined as 2.9 µM.
Turning to `COC(=O)c1ccc(NC(=O)CSc2nc3cc(OC)ccc3[nH]2)cc1`, the IC50 in series [1] was greater than 100 µM.
Turning to `COC(=O)c1ccccc1NC(=O)CSc1nc2cc(N)ccc2[nH]1`, in series [1], the half-maximal inhibitory concentration (IC50) amounted to 40 µM.
As to `COC(=O)c1ccccc1NC(=O)CSc1nc2nc(OC)ccc2[nH]1`, the IC50 in series [1] is 8.4 µM.
On the same count and under the same terms, as for `Clc1ccc(CNCC2CCNCC2)cc1Cl`, the figure is 27 µM.
Same read-out and setting: the same measure for `COc1ccc(C(=O)NC2C=NCS2)c(OC)c1` (stereo not drawn): 27 µM; for `COc1ccc2[nH]c(SCC(=O)Nc3ccccc3N(C)C)nc2c1`: 25 µM.
On to `OCCNCc1c(OCc2ccccc2F)ccc2ccccc12`, for which the IC50 is 172 µM in series [2] and 18 µM in [1].
In the case of `COC(=O)c1ccccc1NC(=O)CSc1nc2cc(OC(C)C)ccc2[nH]1`, the IC50 in series [1] stood at 2.8 µM.
